# Several values for one entry are separate records, joined by “and”; a condition that tells them apart may be missing. Equal values may be shown once.
# Experiments:
# [1] = system: Fibroblast; assay: Multiplex assay against human fibroblast; assay type: toxicity, cell-based; details: number of replicates 2
# In short: (§1)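 Per cents of healthy-nucleus cells form the tubulin, mitochondrial-mass and membrane-permeability phenotype values. Live cells were stained at seeding with Hoechst33342, BioTracker Green Microtubule Cytoskeleton Dye, MitoTracker Red and Annexin V Alexa Fluor 680. After compound addition they were imaged on a CQ1 microscope at 37°C and 5% CO2, and CellPathfinder machine-learning gating split them into Hoechst high-intensity objects or normal cells, normal cells into healthy, pyknosed or fragmented nuclei, and pyknosed cells into mitotic or apoptotic.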
# [2] = system: HEK-293T; assay: Multiplex assay against HEK293T; assay type: toxicity, cell-based; details: human, number of replicates 2; in short: as §1
# [3] = 12 h, 1 µM, compound concentration 1 uM
# [4] = 12 h, 10 µM, compound concentration 10 uM
# [5] = 24 h, 1 µM, compound concentration 1 uM
# [6] = 24 h, 10 µM, compound concentration 10 uM
# [7] = 48 h, 1 µM, compound concentration 1 uM
# [8] = 48 h, 10 µM, compound concentration 10 uM
smiles,measurement,setting,value
NC(=O)c1ccc(-c2nc(-c3ccc4c(c3)OCCO4)c(-c3ccccn3)[nH]2)cc1,Population Apoptotic (%),[1]; [3],31% and 28%
same,Population Fragmented Nuclei (%),[1]; [3],5%
same,Population Healthy Nuclei (%),[1]; [3],81% and 72%
same,Population Hoechst High Intensity Objects (%),[1]; [3],0%
same,Population Membrane Permeable-Phenotype (%),[1]; [3],8% and 4%
same,Population Mitochondria Different-Phenotype (%),[1]; [3],0% and 2%
same,Population Mitotic Cells (%),[1]; [3],68% and 71%
same,Population Normal (%),[1]; [3],100%
same,Population Pyknosed Nuclei (%),[1]; [3],13% and 22%
same,Population Tubulin-Different-Phenotype (%),[1]; [3],15% and 6%
same,Total Cell Count,[1]; [3],265 and 208
same,Population Apoptotic (%),[1]; [4],26% and 17%
same,Population Fragmented Nuclei (%),[1]; [4],10% and 18%
same,Population Healthy Nuclei (%),[1]; [4],57% and 67%
same,Population Hoechst High Intensity Objects (%),[1]; [4],0%
same,Population Membrane Permeable-Phenotype (%),[1]; [4],1% and 3%
same,Population Mitochondria Different-Phenotype (%),[1]; [4],0% and 1%
same,Population Mitotic Cells (%),[1]; [4],73% and 82%
same,Population Normal (%),[1]; [4],100%
same,Population Pyknosed Nuclei (%),[1]; [4],32% and 13%
same,Total Cell Count,[1]; [4],187 and 209
same,Population Apoptotic (%),[1]; [5],50% and 53%
same,Population Fragmented Nuclei (%),[1]; [5],9% and 11%
same,Population Healthy Nuclei (%),[1]; [5],83% and 67%
same,Population Hoechst High Intensity Objects (%),[1]; [5],0%
same,Population Membrane Permeable-Phenotype (%),[1]; [5],4% and 2%
same,Population Mitochondria Different-Phenotype (%),[1]; [5],0%
same,Population Mitotic Cells (%),[1]; [5],50% and 46%
same,Population Normal (%),[1]; [5],100% and 99%
same,Population Tubulin-Different-Phenotype (%),[1]; [5],12% and 5%
same,Total Cell Count,[1]; [5],287 and 229
same,Population Apoptotic (%),[1]; [6],37% and 14%
same,Population Fragmented Nuclei (%),[1]; [6],12% and 24%
same,Population Healthy Nuclei (%),[1]; [6],70% and 69%
same,Population Hoechst High Intensity Objects (%),[1]; [6],0%
same,Population Membrane Permeable-Phenotype (%),[1]; [6],2%
same,Population Mitochondria Different-Phenotype (%),[1]; [6],1%
same,Population Mitotic Cells (%),[1]; [6],62% and 85%
same,Population Normal (%),[1]; [6],99% and 100%
same,Population Pyknosed Nuclei (%),[1]; [6],16% and 6%
same,Population Tubulin-Different-Phenotype (%),[1]; [6],10% and 5%
same,Total Cell Count,[1]; [6],209 and 225
same,Population Apoptotic (%),[1]; [7],56% and 77%
same,Population Fragmented Nuclei (%),[1]; [7],12% and 14%
same,Population Healthy Nuclei (%),[1]; [7],82% and 73%
same,Population Hoechst High Intensity Objects (%),[1]; [7],0%
same,Population Membrane Permeable-Phenotype (%),[1]; [7],4%
same,Population Mitochondria Different-Phenotype (%),[1]; [7],0%
same,Population Mitotic Cells (%),[1]; [7],43% and 22%
same,Population Normal (%),[1]; [7],100% and 99%
same,Population Pyknosed Nuclei (%),[1]; [7],5% and 12%
same,Population Tubulin-Different-Phenotype (%),[1]; [7],5% and 4%
same,Total Cell Count,[1]; [7],309 and 221
same,Population Apoptotic (%),[1]; [8],33% and 40%
same,Population Fragmented Nuclei (%),[1]; [8],16% and 24%
same,Population Healthy Nuclei (%),[1]; [8],76% and 73%
same,Population Hoechst High Intensity Objects (%),[1]; [8],0%
same,Population Membrane Permeable-Phenotype (%),[1]; [8],0% and 2%
same,Population Mitochondria Different-Phenotype (%),[1]; [8],0% and 1%
same,Population Mitotic Cells (%),[1]; [8],66% and 60%
same,Population Normal (%),[1]; [8],100%
same,Population Pyknosed Nuclei (%),[1]; [8],6% and 2%
same,Population Tubulin-Different-Phenotype (%),[1]; [8],11% and 7%
same,Total Cell Count,[1]; [8],216 and 234
same,Population Apoptotic (%),[2]; [3],57% and 48%
same,Population Fragmented Nuclei (%),[2]; [3],3%
same,Population Healthy Nuclei (%),[2]; [3],83% and 85%
same,Population Hoechst High Intensity Objects (%),[2]; [3],6% and 8%
same,Population Membrane Permeable-Phenotype (%),[2]; [3],0% and 2%
same,Population Mitochondria Different-Phenotype (%),[2]; [3],16% and 11%
same,Population Mitotic Cells (%),[2]; [3],42% and 52%
same,Population Normal (%),[2]; [3],93% and 91%
same,Population Pyknosed Nuclei (%),[2]; [3],13% and 10%
same,Population Tubulin-Different-Phenotype (%),[2]; [3],54% and 46%
same,Total Cell Count,[2]; [3],656 and 747
same,Population Apoptotic (%),[2]; [4],46% and 38%
same,Population Fragmented Nuclei (%),[2]; [4],3%
same,Population Healthy Nuclei (%),[2]; [4],87% and 88%
same,Population Hoechst High Intensity Objects (%),[2]; [4],7% and 4%
same,Population Membrane Permeable-Phenotype (%),[2]; [4],3% and 5%
same,Population Mitochondria Different-Phenotype (%),[2]; [4],15% and 16%
same,Population Mitotic Cells (%),[2]; [4],53% and 61%
same,Population Normal (%),[2]; [4],92% and 95%
same,Population Pyknosed Nuclei (%),[2]; [4],9% and 8%
same,Population Tubulin-Different-Phenotype (%),[2]; [4],61% and 55%
same,Total Cell Count,[2]; [4],620 and 572
same,Population Apoptotic (%),[2]; [5],44% and 61%
same,Population Fragmented Nuclei (%),[2]; [5],7% and 3%
same,Population Healthy Nuclei (%),[2]; [5],85% and 87%
same,Population Hoechst High Intensity Objects (%),[2]; [5],9% and 7%
same,Population Membrane Permeable-Phenotype (%),[2]; [5],2% and 1%
same,Population Mitochondria Different-Phenotype (%),[2]; [5],4% and 6%
same,Population Mitotic Cells (%),[2]; [5],55% and 38%
